The assay can be described thus: Effective dose against human immuno deficiency virus-1/Ba-L in vitro in human monocyte-derived macrophages (MDM) cells. The format is functional. As to conditions: for EC50: read-out: ED50 (the source's name). Put shortly: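 Primary human monocytes (elutriated, ≥95% pure) differentiated 7 days into MDM in DMEM/10% heat-inactivated FCS; 1 million cells pretreated 1 h with a range of concentrations, then infected with HIV-1/BaL (10 000 TCID50, moi 0.01) for 24 h at 37 °C, washed, refed; medium and drug renewed twice weekly. Supernatant RT activity summed as cumulative RT; ED50/70/90 by Chou software; triplicate, two donors.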

As for `CC(=O)N[C@@H](CSC(C)=O)C(=O)NCCSC(=O)C(C)C`, the ED70 was determined as 55 µM, the ED90 amounted to 80 µM and the EC50 turned out to be 45 µM.

For the molecule `CC(=O)N[C@@H](CS)C(=O)NCCSC(=O)C(C)C`, the ED70 worked out at 175 µM, the ED90 was 380 µM and the EC50 was found to be 110 µM.

For the molecule `CC(=O)N[C@@H](CSC(=O)c1ccccc1)C(=O)NCCSC(=O)C(C)C`, the ED70 was 205 µM, the ED90 is 285 µM and the EC50 was determined as 165 µM.

`CC(=O)N[C@@H](CS)C(=O)NCCSC(C)=O`: the ED70 amounted to 80 µM, the ED90 came to 195 µM and the EC50 turned out to be 45 µM.

In the case of `CC(=O)N[C@@H](CS)C(=O)NCCS`, the ED70 is 75 µM, the ED90 stood at 200 µM and the EC50 was determined as 40 µM.

For the molecule `CC(=O)N[C@@H](CS)C(=O)NCCSC(=O)C(C)(C)C`, the ED70 stood at 185 µM, the ED90 is 270 µM and the EC50 was 145 µM.

For the origin of these results see ChEMBL document CHEMBL1149125, “Synthesis and biological evaluation in human monocyte-derived macrophages of N-(N-acetyl-L-cysteinyl)-S-acetylcysteamine analogues with potent antioxidant and anti-HIV activities” (2004).
